The source of these data is ChEMBL document CHEMBL5143753, “Pyrimido[5,4-d]pyrimidine-Based Compounds as a Novel Class of Antitrypanosomal and Antileishmanial Agents” (ACS Med Chem Lett, 2022).

Series [1] can be described thus: Selectivity index, ratio of CC50 for human THP1 cells to IC50 for antitrypanosomal activity against Trypanosoma brucei brucei Lister 427 bloodstream forms. In kind it is toxicity. Particulars: read-out: Ratio CC50/IC50. In outline: (§1)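 Selectivity index was calculated as THP1 CC50 divided by parasite IC50.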
Series [2] in a line: Cytotoxicity in human THP-1 cells assessed as reduction in cell viability incubated for 48 hrs hrs by MTT assay. It counts as toxicity, cell-based. A general note: Formazan colour is commonly taken as a measure of viable cells.
Series [3] has as its system Trypanosoma brucei brucei. Put plainly: Antitrypanosomal activity against Trypanosoma brucei brucei Lister 427 bloodstream forms incubated for 72 hrs by resazurin based assay. In kind it is functional, organism-based. Particulars: for IC50: Lister 427, 72 h; for IC90: Lister 427, time 72 hrs. A digest of the protocol: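 T. brucei was screened first at 10 μM, with pentamidine as the reference and internal control. IC50 was determined when growth inhibition was above 50%, reported with a 95% confidence interval for the mean curve of the independent assays.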
Background: The colour change of resazurin is a common sign of viable cells or microbes.

In series [4] the test system is Leishmania infantum. Put plainly: Antileishmanial activity against luciferase-expressing Leishmania infantum (MHOM/MA/67/ITMAP-263) axenic amastigotes incubated for 72 hrs by resazurin based assay relative to control. It counts as functional, organism-based. Particulars: MHOM/MA/67/ITMAP-263, 72 h, in the assay text read “promastigotes” for “axenic amastigotes”.
The nature of series [5]: Selectivity index, ratio of CC50 for human THP1 cells to IC50 for Antileishmanial activity against luciferase-expressing Leishmania infantum (MHOM/MA/67/ITMAP-263) axenic amastigotes incubated for 72 hrs by resazurin based assay relative to control. In kind it is toxicity. The settings on record: in the assay text read “promastigotes” for “axenic amastigotes”, read-out: Ratio CC50/IC50. In outline: as §1

A word on the CC50: it is the concentration that lowers cell viability or growth by half. As usually defined, the IC50 is the point on the concentration scale where inhibition reaches its midpoint. In general, IC90 refers to the concentration needed for an effect of 90%. Read a high IC90 as weaker potency. `COc1cc(/C=N/Nc2ncnc3c(Nc4cccc(OCCCO)c4)ncnc23)ccc1O`: the selectivity ratio in series [1] is 1. Also, the CC50 at 48 h in series [2] stood at 25 µM. In series [3], this compound came in with an IC50 of 13.4 µM and an IC90 of 44.9 µM.
The like results for `OCCCOc1cccc(Nc2ncnc3c(N/N=C/c4ccc(O)c(O)c4)ncnc23)c1` were, in that order, 4, 25 µM, 2.29 µM and 5.67 µM.
The corresponding values for `NNc1ncnc2c(Nc3ccc(OCCCO)cc3)ncnc12` are over 33, over 100 µM, 3.03 µM and 35.8 µM.
The corresponding values for `NNc1ncnc2c(Nc3cccc(OCCCO)c3)ncnc12` are over 10, over 100 µM, 9.89 µM and 24.1 µM.
`COc1cc(/C=N/Nc2ncnc3c(Nc4cccc(OCCCO)c4)ncnc23)cc(OC)c1OC`: in series [1], the selectivity ratio turned out to be 8. The cytotoxic concentration (CC50) at 48 h in series [2] was 50 µM. Also, in series [3], half-maximal inhibition (IC50) was put at 6.12 µM and the 90% effect level (IC90) was put at 17.6 µM.
With `CCCCCCCCCCCCCCCCOP(=O)([O-])OCC[N+](C)(C)C` [MILTEFOSINE], half-maximal inhibition in series [4] (IC50) required 2.21 µM. Further, the half-maximal cytotoxic concentration (CC50) at 48 h in series [2] was 30.9 µM. Moreover, in series [5], the selectivity ratio at 72 h amounted to 1.3.
With `COc1ccc(/C=N/Nc2ncnc3c(Nc4cccc(OCCCO)c4)ncnc23)cc1O`, the selectivity ratio in series [1] came to 8. Also, the CC50 at 48 h in series [2] is 50 µM. In addition, in series [3], 6.57 µM corresponded to half-maximal inhibition (IC50) and the IC90 is 18.7 µM.
Take `N=C(N)c1ccc(OCCCCCOc2ccc(C(=N)N)cc2)cc1` [PENTAMIDINE]: in series [1], the selectivity ratio came out at 12800. The CC50 at 48 h in series [2] was 51.8 µM. Moreover, in series [3], the IC50 worked out at 0.00405 µM.
As to `COc1cc(/C=N/Nc2ncnc3c(Nc4cccc(OCCCO)c4)ncnc23)cc(OC)c1O`, in series [1], the selectivity ratio came to 4. For the same compound, the CC50 at 48 h in series [2] turned out to be 50 µM. Also, in series [3], the IC50 stood at 6.06 µM and it took 18.1 µM to reach the 90% level (IC90).
The corresponding values for `Oc1ccc(/C=N/Nc2ncnc3c(Nc4cccc(OCc5ccncc5)c4)ncnc23)cc1O` are over 58, over 100 µM, 1.73 µM and 1.75 µM.
The corresponding values for `COc1cc(/C=N/Nc2ncnc3c(Nc4ccc(OCCCO)cc4)ncnc23)ccc1O` are 14, 50 µM, 3.76 µM and 9.22 µM.
As for `OCCCOc1ccc(Nc2ncnc3c(N/N=C/c4ccc(O)c(O)c4)ncnc23)cc1`, the selectivity ratio in series [1] turned out to be 5. In addition, in series [2], the CC50 at 48 h stood at 25 µM. In series [3], the IC50 came out at 1.9 µM and it took 2.07 µM to reach the 90% level (IC90).
The like results for `OCCCOc1ccc(Nc2ncnc3c(N/N=C/c4cc(O)c(O)c(O)c4)ncnc23)cc1` were, in that order, over 14, over 100 µM, 6.95 µM and 20.5 µM.
Turning to `COc1cc(/C=N/Nc2ncnc3c(Nc4ccc(OCCCO)cc4)ncnc23)cc(OC)c1OC`, the selectivity ratio in series [1] was over 30. The CC50 at 48 h in series [2] was over 100 µM. For the same compound, in series [3], it took 3.32 µM to reach half-maximal inhibition (IC50) and the concentration for an effect of 90% (IC90) was found to be 37.7 µM.
The corresponding values for `OCCCOc1cccc(Nc2ncnc3c(N/N=C/c4cc(O)c(O)c(O)c4)ncnc23)c1` are 15, 50 µM, 3.26 µM and 14.5 µM.
As for `OCCCOc1cccc(Nc2ncnc3c(N/N=C/c4ccc(O)cc4)ncnc23)c1`, the selectivity ratio in series [1] was 8. The CC50 at 48 h in series [2] is 50 µM. In series [3], the 50% inhibitory concentration (IC50) amounted to 6.18 µM and the concentration for an effect of 90% (IC90) was 21.2 µM.
With `COc1cc(/C=N/Nc2ncnc3c(Nc4cccc(OCc5ccncc5)c4)ncnc23)cc(OC)c1O`, in series [1], the selectivity ratio is over 29. The CC50 at 48 h in series [2] was over 100 µM. In addition, in series [3], the IC50 amounted to 3.41 µM and the 90% effect concentration (IC90) is 37.2 µM.
The like results for `COc1cc(/C=N/Nc2ncnc3c(Nc4ccc(OCCCO)cc4)ncnc23)cc(OC)c1O` were, in that order, 4, 50 µM, 12.4 µM and 255 µM.
The like results for `COc1ccc(/C=N/Nc2ncnc3c(Nc4ccc(OCCCO)cc4)ncnc23)cc1OC` were, in that order, 6, 50 µM, 8.59 µM and 25.5 µM.
As to `Oc1cc(/C=N/Nc2ncnc3c(Nc4cccc(OCc5ccncc5)c4)ncnc23)cc(O)c1O`, the selectivity ratio in series [1] is over 26. Moreover, the CC50 at 48 h in series [2] was over 100 µM. For the same compound, in series [3], the concentration for half-maximal inhibition (IC50) was determined as 3.88 µM and it took 8.36 µM to reach the 90% level (IC90).
The like results for `OCCCOc1ccc(Nc2ncnc3c(N/N=C/c4ccc(O)cc4)ncnc23)cc1` were, in that order, 3, 50 µM, 12.9 µM and 88.3 µM.
Consider `COc1ccc(/C=N/Nc2ncnc3c(Nc4ccc(OCCCO)cc4)ncnc23)cc1O`, for which the selectivity ratio in series [1] turned out to be 19. Also, the CC50 at 48 h in series [2] was 50 µM. Further, in series [3], the IC50 was determined as 2.6 µM and the 90% effect level (IC90) was put at 8.73 µM.
The like results for `COc1ccc(/C=N/Nc2ncnc3c(Nc4cccc(OCCCO)c4)ncnc23)cc1OC` were, in that order, over 37, over 100 µM, 2.72 µM and 8.17 µM.
For the compound `NNc1ncnc2c(Nc3cccc(OCc4ccncc4)c3)ncnc12`, the selectivity ratio in series [1] is over 107. In addition, the half-inhibitory concentration (IC50) in series [4] turned out to be 3.13 µM; in series [3] it was 0.94 µM. In addition, in series [2], the cytotoxic concentration (CC50) at 48 h is over 100 µM. In addition, in series [3], the 90% effect concentration (IC90) amounted to 1.24 µM. Further, the selectivity ratio at 72 h in series [5] is over 32.
